Laboratory results reported in ChEMBL document CHEMBL4513216, “Probing the Open Global Health Chemical Diversity Library for Multistage-Active Starting Points for Next-Generation Antimalarials” (ACS Infect Dis, 2020).

Assay: Toxicity liver stage against HepG2, at 10uM
Assay type: cell-based
Design: test concentration 10 uM, cell line HepG2-A16-CD81EGFP
Settings: human, HepG2-A16-CD81EGFP cells; read-out: INHIBITION
How it was run: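 Uninfected HepG2-A16-CD81EGFP cells, 3 × 10^3 per well, 1536-well, plated on prespotted compound at 10 μM final, parasite-free screening media added to match infected plates; puromycin 10 μM positive, DMSO 0.5% negative; run in parallel with 48 h PbLuc assay at 37 °C, 5% CO2; viability by CellTiter-Glo luminescence, normalized to controls.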

Compound	cytotoxicity at 10 µM
CSc1ccccc1NC(=O)C1CN(C(=O)c2ccc3c(c2)OCO3)C1	-12.3%
Cc1nc(CN2CCC23CCN(C(=O)c2ccncc2)CC3)cs1	0.933%
O=C([C@H]1CCS(=O)(=O)[C@@H]2CN(Cc3ccc(F)cc3)C[C@H]12)N1CCCC1	2.96%
CC(C)NC(=O)Cn1cc(-c2ccccc2)ncc1=O	-9.87%
O=C(Nc1ccc(F)cc1F)Nc1c[nH]c(=O)[nH]c1=O	-3.55%
CCn1cc(CNC(=O)CC(C)C)cn1	4.18%
Cc1nc(N2CCN(C(=O)c3ccccn3)CC2)c2c(n1)c(C)nn2C	5.06%
Cc1cc(C(=O)NCc2c(C)nn(C)c2C)nc(N2CCOCC2)n1	0.0436%
N#CCC1CC(c2ccc(F)cc2)=NO1 (stereo unspecified)	-2.37%
CCn1cc(CN(C)S(=O)(=O)c2cc(Cl)ccc2Cl)cn1	8.6%
O=C1CC(c2ccccc2)c2snc(C(=O)O)c2N1 (stereo unspecified)	-5.02%
CCn1nc(C)c(CN2CCC(c3ccn[nH]3)C2)c1C (stereo unspecified)	-0.125%
Cc1c(CN2CCCC2c2cncc(CN3CCCC3)n2)cnn1C (stereo unspecified)	-1.15%
Cc1nn(C)cc1-c1cc(C(=O)NCC(C)(C)c2ccccc2F)n[nH]1	6.82%
NC(=O)C1(c2cnccn2)CCCN1C(=O)Cc1ccsc1 (stereo unspecified)	1.54%
O=C(C1CCOC1)N1Cc2ccccc2OC2(CCOCC2)C1 (stereo unspecified)	1.32%
C=Cn1ncc(CN2C[C@@H]3C[C@@H](O)CN3C[C@H]2Cc2ccccc2)c1C	4.08%
Cc1cc(-c2ccccc2C(=O)O)nc(C2CCCN(C(C)C)C2)n1 (stereo unspecified)	-4.47%
CC(O)c1cn(Cc2cccc(C(F)(F)F)c2)nn1 (stereo unspecified)	14.1%
CN(CC1CCOC1)c1ncc(Br)cn1 (stereo unspecified)	4.23%
CC(c1cccnc1)N(C)S(C)(=O)=O (stereo unspecified)	-5.21%
CCn1cnnc1CCNC(=O)c1ccc(F)c(Br)c1	5.36%
COc1ccccc1C(=O)NCc1n[nH]c(C)n1	-0.519%

Compound	cytotoxicity at 10 µM
NC(=O)CC1CCN(S(=O)(=O)N2CCCC2c2ccco2)CC1 (stereo unspecified)	3.82%
CCc1oc(C(=O)N[C@@H]2c3ccccc3C[C@@H]2O)cc1C	0.243%
NC(=O)CN(CC(=O)NCCc1c(F)cccc1F)C1CCCC1	-8.02%
Cc1cccc(NCCOc2cccc(C#N)c2)c1C(N)=O	-3.59%
CC(C)n1nc2c(cc1=O)CN(CCOc1ccccc1C#N)CC2	13.7%
CC(=O)N(c1ccc(C)cc1)c1nc(CN2CCCC(C)C2)cs1 (stereo unspecified)	-6.71%
COCCNc1ccc(CNC(=O)C2COc3ccccc32)cc1 (stereo unspecified)	-13.9%
Cc1nccn1CCCNc1nccnc1C#N	-7.21%
CCOCCC(=O)Nc1ccnn1-c1ccc(Cl)cc1	-12.6%
Cc1ccc(C(=O)NS(=O)(=O)Cc2ccon2)c(C)c1	-3.16%
CC(=O)c1ccc(-n2c(C)cn(CCC(=O)NC(N)=O)c2=O)cc1	14.3%
Cc1cc(C(C)(O)CNC(=O)c2ccc(Br)o2)c(C)o1 (stereo unspecified)	-0.159%
Cc1nncn1CCNC(=O)C(C)(C)c1cccc(F)c1	5.73%
O=C(NCCO)Nc1cccc(Cl)c1SC(F)F	5.98%
CN(C)c1nccc(NCc2cc(-c3ccco3)n[nH]2)n1	2.27%
CC(C)C[C@@H](C(N)=O)n1cc(-c2cncnc2)nn1	3.28%
CNc1ccnc(N2CCC(c3nnc(CN4CCCC4)n3C)CC2)n1	0.715%
CSCC(=O)N(C)Cc1cnn(-c2ccc(F)cc2)c1	-13.4%
O=C(NCCCOc1cccnc1)c1cn(Cc2ccccc2F)nn1	1.03%
CCCN1CCC(Cc2noc(-c3ncccc3C)n2)CC1	0.0119%
CCC(C(=O)N1CCN(S(=O)(=O)N2CCCC2)CC1)n1cccn1 (stereo unspecified)	-8.56%
Cc1cccc(CN2C[C@@H](CN3CCCN(C)CC3)C[C@H](CO)C2)n1	2.04%
Cc1nn(C(C)C)c(C)c1CN1CCC(c2cc(C(C)C)n[nH]2)CC1	1.34%

Compound	cytotoxicity at 10 µM
Cc1nc2ccccn2c1CN1C[C@@H](CN2CCOCC2)[C@@H](CO)C1	1.73%
CCc1ocnc1C(=O)N1CCOC(CCCC(C)C)C1 (stereo unspecified)	4.29%
CC(NC(=O)CCCc1ccc(Cl)cc1)c1n[nH]c(=O)[nH]1 (stereo unspecified)	3.26%
Cc1cc(=O)c2ccccc2n1CC1CCNC1 (stereo unspecified)	5.98%
COc1ccccc1OCCCN1CCNC1=O	1.5%
O=C(c1ccnc(N2CCOC(C(F)(F)F)C2)c1)N1CCOCC1 (stereo unspecified)	2.52%
Cc1ccccc1C(C(=O)N(C)Cc1cnn(C)c1)N(C)C (stereo unspecified)	-0.837%
O=C(Cn1ccc2ccccc21)NCc1cc(N2CCOCC2)ncn1	4.44%
O=C(NCc1ccc2c(c1)CCCO2)c1cn2c(n1)CNCC2	-15.7%
COc1ccnc(CN2CC(=O)N(c3ccc(C)cc3)CC2C)c1OC (stereo unspecified)	-10.8%
CC(C)C1CN(S(=O)(=O)N(C)C)CCCN1Cc1ccc(F)cc1 (stereo unspecified)	5.17%
Cc1cccnc1[C@H](C)Nc1nc(-c2cccnc2)nc2c1CNC2	-8.52%
O=C(c1cnnn1-c1ccccc1)N1CCCC(c2ccn[nH]2)C1 (stereo unspecified)	-2.75%
CN(Cc1ccc2nsnc2c1)CC1(O)CNCCOC1 (stereo unspecified)	-5.03%
CCN(Cc1ccc(C)o1)C(=O)C(C)n1ccnc1C(C)C (stereo unspecified)	7.66%
CN(C)C(=O)c1nc(CN2C(=O)OC[C@@H]2c2ccccc2)no1	-1.95%
CN(C(=O)Cc1ccn(C)c1)C1CCCN(C2Cc3ccccc3C2)C1 (stereo unspecified)	4.77%
CC(C)(C)c1nc(CN2CCC3(CCCO3)CCC2=O)no1 (stereo unspecified)	-4.57%
CC(Cn1ccnc1)NCc1n[nH]c2c1CCC2 (stereo unspecified)	6.07%
CCS(=O)(=O)c1ncc(CN2CCCC2)n1CCc1ccccc1	5.35%
O=C(O)C1c2nc[nH]c2CCN1Cc1ccccc1-c1ccccc1 (stereo unspecified)	-10.5%
Cc1cc(C(=O)N2C[C@H](c3ccccc3)[C@@H](N)C2)c2ccc(F)cc2n1	3.96%
COc1ccc([C@@H]2CN(C(=O)CCCc3cn[nH]c3)C[C@H]2N(C)C)cc1	-2.31%

Compound	cytotoxicity at 10 µM
CCS(=O)(=O)N1CCCC(c2nccn2Cc2cccnc2)C1 (stereo unspecified)	-2.78%
CCN1CCC(CC(=O)NCCc2nc(C)c(Cl)s2)CC1	-7.43%
CC(C)[C@H]1CN(c2ccnc(N)n2)C[C@@H]1NC(=O)C1(C#N)CCOCC1	-2.8%
Cc1cnn(C2(C(=O)O)CCN(c3ccncc3F)CC2)c1	-1.94%
CCC[C@H]1CN(CCS(C)(=O)=O)C[C@@H]1NC(=O)c1cc[nH]n1	2.75%
COc1ccccc1OC1CCN(C(=O)c2cnc(C)s2)CC1	-19.2%
CC(C)(C)c1ccc(C(=O)C2CCCN(C(=O)CNS(C)(=O)=O)C2)cc1 (stereo unspecified)	4.1%
O=C(CN1CCOc2ccccc2C1)NCc1cc2n(n1)CCCNC2	8.1%
CCCn1ncc(CN(Cc2ccsc2)Cc2ccco2)c1C	9.27%
CC(COc1ccccc1)NCc1cn2ccccc2n1 (stereo unspecified)	16.6%
Cc1ccccc1SC1CCN(C(=O)C2CNC(=O)N2)CC1 (stereo unspecified)	-2.22%
CC(C)C1CN(c2ncccn2)CCC(=O)N1Cc1ccc(F)cc1 (stereo unspecified)	1.76%
Cn1cc(CNc2ncnc3c2CCN(Cc2ccsc2)CC3)cn1	15.5%
CSCCC(NC(=O)c1nc(SC)ncc1Cl)C(=O)O (stereo unspecified)	-8.77%
CCCc1noc(CNc2ccc(C(=O)N3CCCC3)cc2C)n1	-2.83%
Cc1ccc(F)c(NS(=O)(=O)c2cc(C(=O)O)oc2C)c1	-3.52%
CC(C)CCC(C)NC(=O)CN1C=Nc2ccccc2S1(=O)=O (stereo unspecified)	-1.64%
CC(Cn1cccn1)NCc1nc(-c2ccco2)no1 (stereo unspecified)	-2.66%
NS(=O)(=O)c1ccc(C(=O)N2CCCC2c2ccccc2)o1 (stereo unspecified)	-6.48%
Cc1ncsc1C(=O)NCc1ccnc(N2CCN(C)CC2)c1	-6.92%
COc1ccccc1NC(=O)NCC(O)c1ccc(F)cc1F (stereo unspecified)	4.1%
O=C1NCC(C(=O)Nc2ncc(Cc3cccc(F)c3)s2)N1 (stereo unspecified)	-2.45%
CCN(Cc1c(F)cccc1F)Cn1nc(C)c2c(C)onc2c1=O	-1.52%

Compound	cytotoxicity at 10 µM
Cc1nccn1CCCC(=O)N1CCC(N(C)c2cccnn2)CC1	-13.4%
Cc1nn(C)c(C)c1C1CCCN1C(=O)c1nccnc1N (stereo unspecified)	-3.08%
COc1ccc(CC(=O)N2CCCC(c3nncn3C)C2)cc1 (stereo unspecified)	-7.47%
O=C(c1ccccc1OCC1CC1)N1CCCC1Cn1cccn1 (stereo unspecified)	-6.77%
CCN1CCOC(CNCc2ccccc2OCC(=O)N(C)C)C1 (stereo unspecified)	-15.4%
Cc1cc(NC(=O)CCN(CC2CCOC2)C2CC2)no1 (stereo unspecified)	-0.794%
c1cnnc(N2CCCC2CNc2nc3ccccc3o2)c1 (stereo unspecified)	-2.96%
CS(=O)(=O)Cc1ccc(CNC(=O)c2cccnc2O)cc1	0.481%
CN(Cc1nnc2n1CCC2)C(=O)Cc1ccc2c(c1)OCCO2	-7.86%
CCn1cnnc1C1CCN(C(=O)C(OC)c2ccccc2)CC1 (stereo unspecified)	5.25%
Cc1ccc(C2(CN3CCN(Cc4cnc(C)n4C)CC3)CC2)cc1	-3.99%
O=S1(=O)NC[C@H]2CCN(Cc3ccccc3)CC[C@H]21	-10.5%
CC(=O)N1C[C@H]2CCCC(N3CCN(c4ncccn4)CC3)[C@H]2C1 (stereo partly specified)	9.46%
Cc1cccc(CN2CCC3(CCCN(C(=O)c4ccsc4)C3)C2=O)n1 (stereo unspecified)	-1.14%
N#Cc1ccccc1C(=O)N1C[C@@H]2CC[C@H]1CN(c1ncccn1)C2	2.43%
CCOC(=O)N1C[C@@H]2CC[C@H]1CN(Cc1ccccc1)C2	2.7%
CCCn1cc(Cl)c(C(=O)N2C[C@H]3CC(OC)C[C@H]3C2)n1 (stereo partly specified)	0.19%
CS(=O)(=O)N1C[C@H]2CC[C@@H](C1)N(C(=O)CCn1cnc3ccccc31)C2	4.11%
CC(C)=CCN1C(=O)[C@@H]2CC[C@H]1CN(c1ncccc1F)C2	9.72%
